Measured values taken from ChEMBL document CHEMBL4673268, “The optimization of a novel selective antagonist for human M muscarinic acetylcholine receptor” (Bioorg Med Chem Lett, 2020).
Active and inactive are the calls of the source. The rule behind the calls is not given here.

Key:
[1] = target: Muscarinic acetylcholine receptor M3 (Homo sapiens, UniProt P20309); assay: Displacement of [3H]-NMS from muscarinic M3 receptor (unknown origin) expressed in CHO-K1 cell membranes assessed as inhibition constant by radioligand competition analysis; parameters: species or system Cell membrane
Sequence of Muscarinic acetylcholine receptor M3 (P20309 whole entry): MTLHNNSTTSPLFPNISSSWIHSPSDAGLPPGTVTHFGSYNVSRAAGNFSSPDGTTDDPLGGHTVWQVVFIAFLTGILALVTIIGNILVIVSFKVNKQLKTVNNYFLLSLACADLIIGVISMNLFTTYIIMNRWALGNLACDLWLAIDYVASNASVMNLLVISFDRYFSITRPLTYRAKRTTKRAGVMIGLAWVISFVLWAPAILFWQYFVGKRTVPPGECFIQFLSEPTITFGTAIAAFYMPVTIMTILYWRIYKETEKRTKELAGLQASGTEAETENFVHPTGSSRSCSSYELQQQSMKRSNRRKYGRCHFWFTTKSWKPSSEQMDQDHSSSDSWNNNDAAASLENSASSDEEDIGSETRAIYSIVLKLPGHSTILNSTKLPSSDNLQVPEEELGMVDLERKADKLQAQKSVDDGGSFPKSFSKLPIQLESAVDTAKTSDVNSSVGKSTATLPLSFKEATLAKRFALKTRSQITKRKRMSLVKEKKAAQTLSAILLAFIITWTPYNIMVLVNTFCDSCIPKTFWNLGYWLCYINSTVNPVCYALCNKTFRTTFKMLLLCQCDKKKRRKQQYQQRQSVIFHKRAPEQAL
Summary of the method: (§1)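 Inhibition constants came from radioligand competition binding. Acetylcholine and atropine were included as positive controls for competitive binding. Values are given as mean ± SEM.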

[2] = target: T1, Muscarinic acetylcholine receptor M4 (Homo sapiens, UniProt P08173); assay: Displacement of [3H]-NMS from muscarinic M4 receptor (unknown origin) expressed in CHO-K1 cell membranes assessed as inhibition constant by radioligand competition analysis; parameters: species or system Cell membrane; summary of the method: as §1
T1 sequence (P08173 whole entry): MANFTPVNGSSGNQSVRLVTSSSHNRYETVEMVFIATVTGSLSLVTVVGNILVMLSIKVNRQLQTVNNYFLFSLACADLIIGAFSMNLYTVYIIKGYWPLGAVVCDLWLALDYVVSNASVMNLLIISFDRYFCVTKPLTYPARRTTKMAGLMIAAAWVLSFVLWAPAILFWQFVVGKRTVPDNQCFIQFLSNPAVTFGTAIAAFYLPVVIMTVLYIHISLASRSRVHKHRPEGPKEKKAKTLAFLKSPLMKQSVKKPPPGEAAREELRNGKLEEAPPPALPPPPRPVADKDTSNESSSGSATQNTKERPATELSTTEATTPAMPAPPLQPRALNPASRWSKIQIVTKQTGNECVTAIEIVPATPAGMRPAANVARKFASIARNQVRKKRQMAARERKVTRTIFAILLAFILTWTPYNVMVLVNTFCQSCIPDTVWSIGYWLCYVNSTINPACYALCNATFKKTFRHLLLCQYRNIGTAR

[3] = target: T2, Muscarinic acetylcholine receptor M2 (Homo sapiens, UniProt P08172); assay: Antagonist activity at human muscarinic M2 receptor expressed in CHO cells co-expressing Galpha15 assessed as inhibition of acetylcholine-induced calcium mobilization relative to acetylcholine; format: functional, cell-based
T2 sequence (P08172 whole entry): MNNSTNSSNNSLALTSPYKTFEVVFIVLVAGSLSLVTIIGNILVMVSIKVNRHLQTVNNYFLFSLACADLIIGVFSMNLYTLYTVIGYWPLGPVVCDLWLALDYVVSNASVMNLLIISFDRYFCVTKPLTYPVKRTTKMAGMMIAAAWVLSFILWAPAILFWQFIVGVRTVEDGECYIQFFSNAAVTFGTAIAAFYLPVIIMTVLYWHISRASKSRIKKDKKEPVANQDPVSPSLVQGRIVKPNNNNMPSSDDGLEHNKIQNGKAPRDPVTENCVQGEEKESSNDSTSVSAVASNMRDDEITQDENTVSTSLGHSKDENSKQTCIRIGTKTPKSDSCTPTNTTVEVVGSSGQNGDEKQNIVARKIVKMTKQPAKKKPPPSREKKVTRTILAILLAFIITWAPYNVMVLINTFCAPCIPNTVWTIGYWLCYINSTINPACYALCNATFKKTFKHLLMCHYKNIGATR

[4] = target: T2, Muscarinic acetylcholine receptor M2; assay: Displacement of [3H]-NMS from muscarinic M2 receptor (unknown origin) expressed in CHO-K1 cell membranes assessed as inhibition constant by radioligand competition analysis; parameters: species or system Cell membrane
[5] = target: T3, Muscarinic acetylcholine receptor M1 (Homo sapiens, UniProt P11229); assay: Displacement of [3H]-NMS from muscarinic M1 receptor (unknown origin) expressed in CHO-K1 cell membranes assessed as inhibition constant by radioligand competition analysis; parameters: species or system Cell membrane; summary of the method: as §1
T3 sequence (P11229 whole entry): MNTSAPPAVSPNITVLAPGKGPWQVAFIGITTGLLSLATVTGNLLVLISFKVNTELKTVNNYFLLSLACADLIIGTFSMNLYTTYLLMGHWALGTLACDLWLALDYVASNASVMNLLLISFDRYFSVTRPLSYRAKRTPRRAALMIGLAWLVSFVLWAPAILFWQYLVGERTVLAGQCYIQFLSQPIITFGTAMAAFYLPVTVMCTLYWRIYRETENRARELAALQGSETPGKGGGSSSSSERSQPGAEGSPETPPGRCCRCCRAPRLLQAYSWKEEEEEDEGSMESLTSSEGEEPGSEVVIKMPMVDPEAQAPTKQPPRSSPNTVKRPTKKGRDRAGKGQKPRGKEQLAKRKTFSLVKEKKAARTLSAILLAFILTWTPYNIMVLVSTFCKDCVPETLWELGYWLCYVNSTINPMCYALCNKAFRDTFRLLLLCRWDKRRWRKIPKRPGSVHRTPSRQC

[6] = target: T4, Muscarinic acetylcholine receptor M2 (Homo sapiens) (UniProt P08172); assay: Antagonist activity at muscarinic M2 receptor (unknown origin) at 100 uM by acetylcholine titration assay; settings: filed as antagonist
T4 sequence (whole entry): T2 sequence (P08172 whole entry)
Summary of the method: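 Acetylcholine titration curves were run in a radioligand binding format, without and with test ligand at 100 μM. A rightward shift of the ACh curve was taken to indicate negative allosteric modulation, and no shift to indicate orthosteric antagonism.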

| SMILES | Ki [1] | Ki [2] | IC50 [3] | Ki [4] | Ki [5] | Activity [6] |
| --- | --- | --- | --- | --- | --- | --- |
| CC1CCCC(C)N1C(=O)CCN1CCCc2ccccc21 (centres undefined) | 55 µM | 17.8 µM | – | – | 27.5 µM | – |
| O=C(CCN1CCCc2ccccc21)NCc1ccco1 | 12 µM | 4.37 µM | 1.12 µM | 1.23 µM | 2.63 µM | – |
| Cn1ccc(NC(=O)CCN2CCCc3ccccc32)n1 | 25.7 µM | 8.71 µM | 0.977 µM | 3.31 µM | 7.59 µM | – |
| O=C(CCN1CCCc2ccccc21)Nc1ccc(O)cc1F | > 100 µM | > 100 µM | > 100 µM | 64.6 µM | > 100 µM | – |
| CC(C)(C)OC(=O)N1CCN(CC(=O)n2c3ccccc3c3ccccc32)CC1 | 21.9 µM | 25.7 µM | 18.6 µM | 22.9 µM | 12.9 µM | – |
| O=C(CCN1CCCc2ccccc21)N1CCC[C@H]1CO | 43.7 µM | 12.9 µM | 17.4 µM | 5.13 µM | 14.1 µM | – |
| O=C(CCN1CCCc2ccccc21)NCc1cccc(F)c1 | 12.9 µM | 6.46 µM | – | – | 2.04 µM | – |
| O=C(CCN1CCCc2ccccc21)Nc1cccc2ccccc12 | 26.3 µM | 4.07 µM | 0.339 µM | 0.912 µM | 9.33 µM | – |
| C[C@@H]1CCC[C@H](C)N1C(=O)CCN1CCCc2ccccc21 | 3.55 µM | 1.12 µM | – | – | 1.15 µM | – |
| O=C(CCN1CCCc2ccccc21)NCc1cccs1 | 7.24 µM | 2.14 µM | 1.02 µM | 0.646 µM | 0.646 µM | – |
| O=C(CCN1CCCc2ccccc21)NC1CCCC1 | 2.57 µM | 0.257 µM | – | – | 0.245 µM | – |
| COC1CN(C(=O)CCN2CCCc3ccccc32)C1 | 32.4 µM | 15.8 µM | 20.4 µM | 3.55 µM | 17.4 µM | – |
| O=C(CCN1CCCc2ccccc21)Nc1ccc(Cl)cc1 | 10.7 µM | 10.7 µM | 1.41 µM | 3.31 µM | 5.62 µM | – |
| O=C(CCN1CCCc2ccccc21)Nc1ccccc1 | 0.776 µM | 0.214 µM | – | – | 0.263 µM | – |
| O=C(CCN1CCCc2ccccc21)Nc1cccnn1 | 29.5 µM | 14.1 µM | – | – | 14.1 µM | – |
| O=C(CCN1CCCc2ccccc21)N1CCCC1CO (centres undefined) | 32.4 µM | 11.7 µM | 19.1 µM | 5.13 µM | 14.1 µM | – |
| CCn1c2ccccc2c2ccc(NCC(=O)N3CCCCC3)cc21 | 44.7 µM | 91.2 µM | – | – | 43.7 µM | – |
| Cn1ccc2c(NC(=O)CCN3CCCc4ccccc43)cccc21 | > 100 µM | 12 µM | 0.427 µM | 2.29 µM | 5.01 µM | – |
| O=C(O)C1CCCN1C(=O)CCN1CCCc2ccccc21 (centres undefined) | 4.57 µM | 0.891 µM | 0.776 µM | 0.575 µM | 1.05 µM | – |
| CC1CCCCN1CC(=O)n1c2ccccc2c2ccccc21 (centres undefined) | > 100 µM | > 100 µM | 52.5 µM | 95.5 µM | > 100 µM | – |
| O=C(CCN1CCCc2ccccc21)Nc1nccs1 | > 100 µM | 58.9 µM | – | – | 1.12 µM | – |

Second part, the compound after the results:

| Ki [1] | Ki [2] | IC50 [3] | Ki [4] | Ki [5] | Activity [6] | SMILES |
| --- | --- | --- | --- | --- | --- | --- |
| 53.7 µM | 18.6 µM | 29.5 µM | 6.17 µM | 33.1 µM | – | O=C(CCN1CCCc2ccccc21)N1CCCC(O)C1 (centres undefined) |
| 31.6 µM | 7.24 µM | 10.7 µM | 3.63 µM | 11.5 µM | – | O=C(CCN1CCCc2ccccc21)N1CCCCC1CO (centres undefined) |
| 33.1 µM | 17 µM | 15.1 µM | 13.2 µM | 23.4 µM | – | O=C(CCN1CCCc2ccccc21)N1CCC(O)CC1 |
| 66.1 µM | 21.4 µM | 24.5 µM | 18.6 µM | 17.8 µM | – | Cc1ccc2c(c1)CCCN2CC(=O)N1CCCCC1 |
| 85.1 µM | > 100 µM | > 100 µM | 43.7 µM | 93.3 µM | – | O=C(CN1CCCc2cnccc21)N1CCCC1 |
| 0.977 µM | 0.288 µM | – | – | 0.302 µM | – | CC1CCN(C(=O)CCN2CCCc3ccccc32)CC1 |
| 5.25 µM | 1.74 µM | 0.759 µM | 0.617 µM | 1.45 µM | – | O=C(CCN1CCCc2ccccc21)N1CCCC(CO)C1 (centres undefined) |
| 11 µM | 1.23 µM | 0.437 µM | 0.417 µM | 2.88 µM | – | O=C(CN1CCCc2ccccc21)N1CCCCC1 |
| 8.51 µM | 5.25 µM | 3.16 µM | 3.24 µM | 6.31 µM | – | CC1CCCCN1C(=O)CCN1CCCc2ccccc21 (centres undefined) |
| > 100 µM | 87.1 µM | – | – | > 100 µM | – | O=C(CN1CCCc2ccc(O)cc21)N1CCCCC1 |
| 1.74 µM | 0.158 µM | – | – | 0.229 µM | – | O=C(CCN1CCCc2ccccc21)NC1CCCCC1 |
| 7.41 µM | 1.38 µM | 0.617 µM | 0.389 µM | 2.88 µM | – | O=C(CN1CCCc2ccccc21)N1CCCC1 |
| 52.5 µM | 8.91 µM | 7.41 µM | 3.63 µM | 28.2 µM | – | CC1CCc2ccccc2N1CC(=O)N1CCCCC1 (centres undefined) |
| 11.5 µM | 5.75 µM | 12 µM | 1.7 µM | 4.47 µM | – | O=C(CCN1CCCc2ccccc21)N1CCC1 |
| > 100 µM | > 100 µM | > 100 µM | > 100 µM | > 100 µM | – | O=C(CN1CCc2ccc(Br)cc21)N1CCCCC1 |
| > 100 µM | 6.31 µM | 4.9 µM | 2.45 µM | 44.7 µM | – | CC1CCc2ccccc2N1CC(=O)N1CCCC1 (centres undefined) |
| > 100 µM | > 100 µM | > 100 µM | > 100 µM | – | Active | CC1Cc2ccccc2N1CC(=O)N1CCCCC1 (centres undefined) |
| 95.5 µM | > 100 µM | 75.9 µM | 50.1 µM | > 100 µM | – | O=C(CN1CCc2ccc(F)cc21)N1CCCC1 |
| 79.4 µM | 74.1 µM | > 100 µM | 21.4 µM | 100 µM | Active | CC1Cc2ccccc2N1CC(=O)N1CCCC1 (centres undefined) |
| > 100 µM | 50.1 µM | 70.8 µM | 16.6 µM | 51.3 µM | – | O=C(CCN1CCCc2ccccc21)N1CCC(O)C1 (centres undefined) |
| 2.88 µM | 1.58 µM | 1.82 µM | 0.288 µM | 1.05 µM | – | O=C(CCN1CCCc2ccccc21)N1CCCC1 |
| 2.88 µM | 0.776 µM | 1.51 µM | 0.407 µM | 0.603 µM | – | CC1CCCN(C(=O)CCN2CCCc3ccccc32)C1 (centres undefined) |
| 60.3 µM | 58.9 µM | > 100 µM | 40.7 µM | > 100 µM | – | O=C(CN1CCCc2cnccc21)N1CCCCC1 |
